Assay results: ChEMBL document CHEMBL4346654 (Eur J Med Chem, 2019)
≈ marks a conversion by molar mass, not a printed value.

Assays:
Assay type in all cases: functional
[1] = system: Staphylococcus aureus; test: Antibacterial activity against MLS-resistant Staphylococcus aureus PU 32 expressing inducible ermA gene assessed as reduction in microbial growth by CLSI based two-fold broth dilution method
[2] = system: Streptococcus pneumoniae; test: Antibacterial activity against erythromycin-susceptible Streptococcus pneumoniae ATCC49619 assessed as reduction in microbial growth by CLSI based two-fold broth dilution method
[3] = system: Streptococcus pneumoniae; test: Bactericidal activity against erythromycin-susceptible Streptococcus pneumoniae ATCC49619 pretreated followed by subculture in absence of compound measured after 24 hrs
Outline: (§1)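 Isolates were identified by 16S rDNA sequencing. MIC was determined by CLSI-recommended two-fold broth dilution. For MBC, samples from 1–8 fold MIC were transferred to culture medium and subcultured for 24 h without antibiotic.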

[4] = system: Haemophilus influenzae; test: Antibacterial activity against azithromycin-susceptible Haemophilus influenzae ATCC 49247 assessed as reduction in microbial growth by CLSI based two-fold broth dilution method
[5] = system: Streptococcus pneumoniae; test: Antibacterial activity against Streptococcus pneumoniae 07P390 expressing constitutive ermB gene assessed as reduction in microbial growth by CLSI based two-fold broth dilution method
[6] = system: Streptococcus pneumoniae; test: Antibacterial activity against penicillin-susceptible Streptococcus pneumoniae PU 09 expressing mef gene assessed as reduction in microbial growth by CLSI based two-fold broth dilution method
[7] = system: Streptococcus pneumoniae; test: Bactericidal activity against penicillin-susceptible Streptococcus pneumoniae PU 09 expressing mef gene pretreated followed by subculture in absence of compound measured after 24 hrs; outline: as §1
[8] = system: Streptococcus pneumoniae; test: Selectivity ratio of MBC to MIC for penicillin-susceptible Streptococcus pneumoniae PU 09 expressing mef gene; outline: as §1
[9] = system: Streptococcus pneumoniae; test: Bactericidal activity against Streptococcus pneumoniae 07P390 expressing constitutive ermB gene pretreated followed by subculture in absence of compound measured after 24 hrs; outline: as §1
[10] = system: Streptococcus pneumoniae; test: Selectivity ratio of MBC to MIC for Streptococcus pneumoniae 07P390 expressing constitutive ermB gene; outline: as §1
[11] = system: Haemophilus influenzae; test: Bactericidal activity against azithromycin-susceptible Haemophilus influenzae ATCC 49247 pretreated followed by subculture in absence of compound measured after 24 hrs; outline: as §1
[12] = system: Haemophilus influenzae; test: Selectivity ratio of MBC to MIC for azithromycin-susceptible Haemophilus influenzae ATCC 49247; outline: as §1
[13] = system: Streptococcus pyogenes; test: Antibacterial activity against MLS-resistant Streptococcus pyogenes 01-968 expressing inducible ermB gene assessed as reduction in microbial growth by CLSI based two-fold broth dilution method
[14] = system: Streptococcus pyogenes; test: Bactericidal activity against MLS-resistant Streptococcus pyogenes 01-968 expressing inducible ermB gene pretreated followed by subculture in absence of compound measured after 24 hrs
Outline: (§2)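 MBC assay. Following MIC determination by CLSI standard two-fold broth dilution, samples at 1–8 fold MIC were transferred to fresh culture medium. They were subcultured for 24 h without antibiotic. Isolates were identified by 16S rDNA sequencing. S. aureus ATCC 29213 was used as a control strain.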

[15] = system: Streptococcus pyogenes; test: Selectivity ratio of MBC to MIC for MLS-resistant Streptococcus pyogenes 01-968 expressing inducible ermB gene
Outline: (§3)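 MBC/MIC ratio. MIC was measured by CLSI standard two-fold broth dilution. MBC was measured by transferring samples at 1–8 fold MIC to culture medium and subculturing for 24 h without antibiotic. Isolates were identified by 16S rDNA sequencing.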

[16] = system: Staphylococcus aureus; test: Bactericidal activity against MLS/methicillin-resistant Staphylococcus aureus PU 32 expressing inducible ermA gene pretreated followed by subculture in absence of compound measured after 24 hrs; outline: as §2
[17] = system: Staphylococcus aureus; test: Selectivity ratio of MBC to MIC for MLS/methicillin-resistant Staphylococcus aureus PU 32 expressing inducible ermA gene; outline: as §3
[18] = system: Staphylococcus aureus; test: Antibacterial activity against MLS-resistant Staphylococcus aureus PU 20 expressing constitutive ermC gene assessed as reduction in microbial growth by CLSI based two-fold broth dilution method
[19] = system: Staphylococcus aureus; test: Bactericidal activity against MLS-resistant Staphylococcus aureus PU 20 expressing constitutive ermC gene pretreated followed by subculture in absence of compound measured after 24 hrs; outline: as §2
[20] = system: Streptococcus pyogenes; test: Antibacterial activity against MLS-resistant Streptococcus pyogenes 12-206 expressing constitutive ermA gene assessed as reduction in microbial growth by CLSI based two-fold broth dilution method
[21] = system: Streptococcus pyogenes; test: Bactericidal activity against MLS-resistant Streptococcus pyogenes 12-206 expressing constitutive ermA gene pretreated followed by subculture in absence of compound measured after 24 hrs; outline: as §2
[22] = system: Streptococcus pyogenes; test: Selectivity ratio of MBC to MIC for MLS-resistant Streptococcus pyogenes 12-206 expressing constitutive ermA gene; outline: as §3
[23] = system: Streptococcus pyogenes; test: Antibacterial activity against Streptococcus pyogenes 12-207 expressing mef gene assessed as reduction in microbial growth by CLSI based two-fold broth dilution method
[24] = system: Streptococcus pyogenes; test: Bactericidal activity against Streptococcus pyogenes 12-207 expressing mef gene pretreated followed by subculture in absence of compound measured after 24 hrs; outline: as §1
[25] = system: Streptococcus pyogenes; test: Selectivity ratio of MBC to MIC for Streptococcus pyogenes 12-207 expressing mef gene; outline: as §1
[26] = system: Moraxella catarrhalis; test: Antibacterial activity against erythromycin-susceptible Moraxella catarrhalis 13L332 assessed as reduction in microbial growth by CLSI based two-fold broth dilution method
[27] = system: Moraxella catarrhalis; test: Bactericidal activity against erythromycin-susceptible Moraxella catarrhalis 13L332 pretreated followed by subculture in absence of compound measured after 24 hrs; outline: as §1
[28] = system: Moraxella catarrhalis; test: Selectivity ratio of MBC to MIC for erythromycin-susceptible Moraxella catarrhalis 13L332; outline: as §1
[29] = system: Streptococcus pneumoniae; test: Selectivity ratio of MBC to MIC for erythromycin-susceptible Streptococcus pneumoniae ATCC49619; outline: as §1
[30] = system: Staphylococcus aureus; test: Selectivity ratio of MBC to MIC for MLS-resistant Staphylococcus aureus PU 20 expressing constitutive ermC gene; outline: as §3

Row | SMILES | MIC [1] [µg/mL] | MIC [2] [µg/mL] | MBC [3] [µg/mL] | MIC [4] [µg/mL] | MIC [5] [µg/mL] | MIC [6] [µg/mL] | MBC [7] [µg/mL] | Selectivity ratio [8] | MBC [9] [µg/mL] | Selectivity ratio [10] | MBC [11] [µg/mL] | Selectivity ratio [12] | MIC [13] [µg/mL] | MBC [14] [µg/mL] | Selectivity ratio [15] | MBC [16] [µg/mL] | Selectivity ratio [17] | MIC [18] [µg/mL] | MBC [19] [µg/mL] | Selectivity ratio [29] | further results
1 | CC[C@H]1OC(=O)[C@@](C)(F)C(=O)[C@H](C)[C@@H](O[C@@H]2O[C@H](C)C[C@H](N(C)C)[C@H]2O)[C@](C)(OC/C=C/c2ccc3c(c2)c(=O)c(C(=O)NC)cn3C2CC2)C[C@@H](C)/C(=N\OC)[C@H](C)[C@H]2OC(=O)O[C@@]21C | 1 | ≤ 0.008 | ≤ 0.008 | 32 | ≤ 0.008 | 0.25 | 0.5 (≈ 0.539 µM) | 2 | > 0.062 | >8 | 32 (≈ 34.5 µM) | 1 | ≤ 0.002 | > 0.016 | >8 | > 8 | >8 | 256 | > 256 |  | MIC [20]: 0.031 µg/mL; MBC [21]: > 0.25 µg/mL; Selectivity ratio [22]: >8; MIC [23]: 0.125 µg/mL; MBC [24]: 0.5 µg/mL (≈ 0.539 µM); Selectivity ratio [25]: 4; MIC [26]: 1 µg/mL; MBC [27]: > 8 µg/mL; Selectivity ratio [28]: >8
2 | CC[C@H]1OC(=O)[C@@](C)(F)C(=O)[C@H](C)[C@@H](O[C@@H]2O[C@H](C)C[C@H](N(C)C)[C@H]2O)[C@](C)(OC)C[C@@H](C)/C(=N\OCCCc2ccc3c(c2)c(=O)c(C(=O)O)cn3C2CC2)[C@H](C)[C@H]2OC(=O)O[C@@]21C | 4 | 0.125 | 0.25 (≈ 0.273 µM) | 16 | 8 | 2 | 2 (≈ 2.18 µM) | 1 | 16 (≈ 17.5 µM) | 2 | 32 (≈ 34.9 µM) | 2 | 0.125 | > 1 | >8 | 8 (≈ 8.73 µM) | 2 | 64 | 128 (≈ 140 µM) | 2 | Selectivity ratio [30]: 2
3 | CC[C@H]1OC(=O)[C@@](C)(F)C(=O)[C@H](C)[C@@H](O[C@@H]2O[C@H](C)C[C@H](N(C)C)[C@H]2O)[C@](C)(OC)C[C@@H](C)/C(=N\OCC#Cc2cncc3ccccc23)[C@H](C)[C@H]2OC(=O)O[C@@]21C | 4 | 2 | 4 (≈ 4.93 µM) | 64 | > 32 | 8 | 8 (≈ 9.85 µM) | 1 |  |  | 128 (≈ 158 µM) | 2 | 0.5 | > 4 | >8 | > 32 | >8 | 64 | > 256 | 2 | Selectivity ratio [30]: >4
4 | CC[C@H]1OC(=O)[C@@](C)(F)C(=O)[C@H](C)[C@@H](O[C@@H]2O[C@H](C)C[C@H](N(C)C)[C@H]2O)[C@](C)(OC/C=C/c2ccc3c(c2)c(=O)c(C(=O)O)cn3C2CC2)C[C@@H](C)/C(=N\OC)[C@H](C)[C@H]2OC(=O)O[C@@]21C | 0.25 | 0.125 | 0.25 (≈ 0.274 µM) | 2 | 1 | 2 | 2 (≈ 2.19 µM) | 1 | 8 (≈ 8.75 µM) | 8 | 4 (≈ 4.38 µM) | 2 | 0.031 | 0.25 (≈ 0.274 µM) | 8 | 2 (≈ 2.19 µM) | 8 | 64 | 128 (≈ 140 µM) | 2 | Selectivity ratio [30]: 2
5 | CC[C@H]1OC(=O)[C@@](C)(F)C(=O)[C@H](C)[C@@H](O[C@@H]2O[C@H](C)C[C@H](N(C)C)[C@H]2O)[C@](C)(OC)C[C@@H](C)/C(=N\OCC#Cc2ccc3c(c2)c(=O)c(C(=O)NC)cn3C2CC2)[C@H](C)[C@H]2OC(=O)O[C@@]21C | 1 | ≤ 0.008 | ≤ 0.008 | 64 | 0.25 | 0.5 | 0.5 (≈ 0.541 µM) | 1 | > 2 | >8 | 256 (≈ 277 µM) | 4 | ≤ 0.002 | > 0.016 | >8 | > 8 | >8 | 128 | > 256 |  | MIC [20]: 0.5 µg/mL; MBC [21]: > 4 µg/mL; Selectivity ratio [22]: >8; MIC [23]: 0.25 µg/mL; MBC [24]: 1 µg/mL (≈ 1.08 µM); Selectivity ratio [25]: 4; MIC [26]: 4 µg/mL; MBC [27]: > 32 µg/mL; Selectivity ratio [28]: >8
6 | CC[C@H]1OC(=O)[C@@](C)(F)C(=O)[C@H](C)[C@@H](O[C@@H]2O[C@H](C)C[C@H](N(C)C)[C@H]2O)[C@](C)(OC)C[C@@H](C)/C(=N\OCC#Cc2ccc3c(c2)c(=O)c(C(=O)NC)cn3CC)[C@H](C)[C@H]2OC(=O)O[C@@]21C | 2 | ≤ 0.008 | ≤ 0.008 | 32 | 0.125 | 0.25 | 1 (≈ 1.1 µM) | 4 | > 1 | >8 | 64 (≈ 70.1 µM) | 2 | ≤ 0.002 | > 0.016 | >8 | > 16 | >8 | 128 | > 256 |  | MIC [20]: 0.125 µg/mL; MBC [21]: > 1 µg/mL; Selectivity ratio [22]: >8; MIC [23]: 0.25 µg/mL; MBC [24]: 1 µg/mL (≈ 1.1 µM); Selectivity ratio [25]: 4; MIC [26]: 4 µg/mL; MBC [27]: > 32 µg/mL; Selectivity ratio [28]: >8
7 | CC[C@H]1OC(=O)[C@@](C)(F)C(=O)[C@H](C)[C@@H](O[C@@H]2O[C@H](C)C[C@H](N(C)C)[C@H]2O)[C@](C)(OC)C[C@@H](C)/C(=N\OCC#Cc2ccc3c(c2)c(=O)c(C(=O)O)cn3C2CC2)[C@H](C)[C@H]2OC(=O)O[C@@]21C | 1 | 0.25 | 0.5 (≈ 0.548 µM) | 8 | 4 | 2 | 4 (≈ 4.39 µM) | 2 | 32 (≈ 35.1 µM) | 8 | 16 (≈ 17.5 µM) | 2 | 0.25 | 2 (≈ 2.19 µM) | 8 | 4 (≈ 4.39 µM) | 4 | 32 | 128 (≈ 140 µM) | 2 | Selectivity ratio [30]: 4
8 | CC[C@H]1OC(=O)[C@@](C)(F)C(=O)[C@H](C)[C@@H](O[C@@H]2O[C@H](C)C[C@H](N(C)C)[C@H]2O)[C@](C)(OC)C[C@@H](C)/C(=N\OC/C=C/c2cnc3ccccc3c2N)[C@H](C)[C@H]2OC(=O)O[C@@]21C | 1 | 0.125 | 0.25 (≈ 0.302 µM) | 16 | 32 | 2 | 2 (≈ 2.41 µM) | 1 | 32 (≈ 38.6 µM) | 1 | 32 (≈ 38.6 µM) | 2 | 0.016 | > 0.125 | >8 | 8 (≈ 9.65 µM) | 8 | 64 | 128 (≈ 154 µM) | 2 | Selectivity ratio [30]: 2
